Laboratory results published in ChEMBL document CHEMBL1158511, “Tricyclic dihydroquinazolinones as novel 5-HT2C selective and orally efficacious anti-obesity agents” (Bioorg Med Chem Lett, 2010).

Tests used:
[1] = molecular target: T1, 5-hydroxytryptamine receptor 2C (Homo sapiens) (UniProt P28335); test: Intrinsic activity at human recombinant 5HT2C receptor at 3 uM expressed in HEK293E cells by FLIPR assay relative to control; type: cell-based
T1 sequence (whole entry): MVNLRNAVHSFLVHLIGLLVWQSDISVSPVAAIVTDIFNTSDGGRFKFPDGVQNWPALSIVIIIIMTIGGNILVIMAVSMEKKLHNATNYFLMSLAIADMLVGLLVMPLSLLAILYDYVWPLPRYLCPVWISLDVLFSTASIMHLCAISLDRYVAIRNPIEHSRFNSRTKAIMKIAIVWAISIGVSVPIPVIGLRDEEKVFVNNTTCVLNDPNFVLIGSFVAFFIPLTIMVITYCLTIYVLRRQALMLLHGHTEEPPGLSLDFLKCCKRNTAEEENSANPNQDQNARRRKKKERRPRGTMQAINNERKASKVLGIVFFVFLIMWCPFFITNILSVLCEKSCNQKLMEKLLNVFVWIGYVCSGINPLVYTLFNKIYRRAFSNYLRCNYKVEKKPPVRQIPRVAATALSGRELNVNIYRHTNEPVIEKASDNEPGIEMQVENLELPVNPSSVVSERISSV
Summary of the method: (§1)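 FLIPR calcium mobilization in HEK293E cells expressing the human receptor. Intrinsic activity is expressed relative to activation by 3 µM serotonin, defined as 1.0. Values are means of ≥2 independent 12-point dose-response curves.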

[2] = molecular target: T2, 5-hydroxytryptamine receptor 2B (Homo sapiens, UniProt P41595); test: Intrinsic activity at human recombinant 5HT2B receptor expressed in HEK293E cells by FLIPR assay at 3 uM relative to control; type: cell-based; summary of the method: as §1
[3] = molecular target: T3, 5-hydroxytryptamine receptor 2A (Homo sapiens, UniProt P28223); test: Intrinsic activity at human recombinant 5HT2A receptor expressed in HEK293E cells by FLIPR assay at 3 uM relative to control; type: cell-based; summary of the method: as §1
[4] = molecular target: T2, 5-hydroxytryptamine receptor 2B; test: Agonist activity at human recombinant 5HT2B receptor expressed in HEK293E cells by FLIPR assay; type: functional, cell-based
Summary of the method: (§2)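 Calcium mobilization measured by FLIPR in HEK293E cells expressing human 5-HT2A, 5-HT2B or 5-HT2C receptor. Values are means of ≥2 independent 12-point dose-response curves (n ≥4 where SD is given). mCPP is the positive control.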

[5] = molecular target: T3, 5-hydroxytryptamine receptor 2A; test: Displacement of [125I]DOI from human recombinant 5HT2A receptor expressed in HEK293E cells; type: cell-based
Summary of the method: (§3)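 Radioligand binding with [125I]DOI at the human 5-HT2C or 5-HT2A receptor. Ki is the mean of ≥2 independent 12-point dose-response curves (n ≥4 where SD is given).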

[6] = molecular target: T3, 5-hydroxytryptamine receptor 2A; test: Agonist activity at human recombinant 5HT2A receptor expressed in HEK293E cells by FLIPR assay; type: functional, cell-based; summary of the method: as §2
[7] = molecular target: T4, 5-hydroxytryptamine receptor 2C (Homo sapiens, UniProt P28335); test: Displacement of [125I]DOI from human recombinant 5HT2C receptor expressed in HEK293E cells; type: cell-based; summary of the method: as §3
T4 sequence (P28335 whole entry): T1 sequence (whole entry)

[8] = molecular target: T4, 5-hydroxytryptamine receptor 2C; test: Agonist activity at human recombinant 5HT2C receptor expressed in HEK293E cells by FLIPR assay; type: functional, cell-based; summary of the method: as §2
[9] = molecular target: T2, 5-hydroxytryptamine receptor 2B; test: Displacement of [3H]LSD from human recombinant 5HT2B receptor expressed in HEK293E cells
[10] = molecular target: 5-hydroxytryptamine receptor 2B (Rattus norvegicus) (UniProt P30994); test: Intrinsic activity at 5HT2B receptor in rat fundus at 10 uM relative to control
Rattus norvegicus [11] = species: Rattus norvegicus; test: Antiobesity activity in Sprague-Dawley rat assessed as reduction of food intake after 20 hrs; type: functional, organism-based
[12] = Tmax in Sprague-Dawley rat at 10 mg/kg, po; type: ADME, organism-based; design: dose 10 mg/kg, route oral; settings: in vivo
Summary of the method: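 Male Sprague–Dawley rats were dosed po only at 1 or 10 mpk. Values are means of 2 animals. AUC was collected over 4 h. Plasma and total brain levels were taken at 4 h post dose.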

[13] = AUC in Sprague-Dawley rat at 10 mg/kg, po after 8 hrs; type: ADME, organism-based; design: time < 8 hr, dose 10 mg/kg, route oral; settings: plasma
Summary of the method: (§4)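 Male Sprague–Dawley rats given a single oral dose, 2 animals per value. AUC is taken over 0–8 h. Plasma and total brain levels are measured at 8 h post dose.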

[14] = Plasma concentration in Sprague-Dawley rat at 10 mg/kg, po after 8 hrs; type: ADME, organism-based; design: dose 10 mg/kg, route oral; summary of the method: as §4
Brain = test: Drug level in Sprague-Dawley rat brain at 10 mg/kg, po after 8 hrs; type: ADME, organism-based; design: dose 10 mg/kg, route oral; settings: in vivo; summary of the method: as §4
Rattus norvegicus [15] = test: Antiobesity activity in Sprague-Dawley rat assessed as reduction of food intake at 10 mg/kg, po after 20 hrs; type: functional; design: scale not given: the % may be the effect or the level left
Rattus norvegicus [16] = test: Antiobesity activity in Sprague-Dawley rat assessed as reduction of body weight at 30 mg/kg, po after 4 days; type: functional; design: scale not given: the % may be the effect or the level left
Summary of the method: (§5)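 Male Sprague–Dawley rats, about 240 g (n = 8), were dosed orally once daily for 4 days with compound or vehicle (14% propylene glycol, 1% tween, 85% water, v/v/v). Body weight, food and water intake were measured daily and compared with vehicle.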

Rattus norvegicus [17] = test: Antiobesity activity in Sprague-Dawley rat assessed as reduction of caloric intake at 30 mg/kg, po after 4 days; type: functional; design: scale not given: the % may be the effect or the level left; summary of the method: as §5
Rattus norvegicus [18] = test: Antiobesity activity in Sprague-Dawley rat assessed as reduction of food intake at 30 mg/kg, po after 20 hrs; type: functional; design: scale not given: the % may be the effect or the level left
Summary of the method: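 Male Sprague–Dawley rats (n = 6) are dosed orally 60 min before dark-cycle onset. Vehicle is 14% propylene glycol, 1% tween, 85% water (v/v/v). Food pellet consumption over 20 h is compared with vehicle-treated animals as percent reduction. Water intake and locomotor activity are recorded at the same time.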

T3 sequence (P28223 whole entry): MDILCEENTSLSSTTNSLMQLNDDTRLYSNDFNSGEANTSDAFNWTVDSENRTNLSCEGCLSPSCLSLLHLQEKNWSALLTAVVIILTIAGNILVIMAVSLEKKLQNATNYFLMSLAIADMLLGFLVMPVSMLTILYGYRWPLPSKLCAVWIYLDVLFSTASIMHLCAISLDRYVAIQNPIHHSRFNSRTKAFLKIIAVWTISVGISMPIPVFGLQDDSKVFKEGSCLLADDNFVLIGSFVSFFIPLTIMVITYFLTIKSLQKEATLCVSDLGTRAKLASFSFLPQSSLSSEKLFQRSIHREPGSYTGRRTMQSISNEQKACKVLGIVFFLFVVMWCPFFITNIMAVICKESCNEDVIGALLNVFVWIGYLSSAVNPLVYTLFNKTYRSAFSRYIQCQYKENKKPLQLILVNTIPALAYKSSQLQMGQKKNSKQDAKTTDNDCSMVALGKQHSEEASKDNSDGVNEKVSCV
T2 sequence (P41595 whole entry): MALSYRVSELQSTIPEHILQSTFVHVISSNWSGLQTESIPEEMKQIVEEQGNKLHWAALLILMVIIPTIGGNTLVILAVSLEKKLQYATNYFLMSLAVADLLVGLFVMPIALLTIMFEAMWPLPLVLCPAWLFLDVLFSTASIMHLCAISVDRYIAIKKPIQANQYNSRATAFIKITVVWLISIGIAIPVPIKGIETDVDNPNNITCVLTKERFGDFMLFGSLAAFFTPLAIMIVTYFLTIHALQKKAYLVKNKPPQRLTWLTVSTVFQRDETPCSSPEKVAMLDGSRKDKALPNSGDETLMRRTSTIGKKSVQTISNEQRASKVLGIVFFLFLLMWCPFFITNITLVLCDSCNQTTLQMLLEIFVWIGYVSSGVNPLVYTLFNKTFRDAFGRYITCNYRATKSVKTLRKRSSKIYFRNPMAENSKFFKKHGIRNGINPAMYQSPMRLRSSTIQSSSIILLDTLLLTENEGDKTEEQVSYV
Sequence of 5-hydroxytryptamine receptor 2B (Rattus norvegicus) (P30994 whole entry, looked up): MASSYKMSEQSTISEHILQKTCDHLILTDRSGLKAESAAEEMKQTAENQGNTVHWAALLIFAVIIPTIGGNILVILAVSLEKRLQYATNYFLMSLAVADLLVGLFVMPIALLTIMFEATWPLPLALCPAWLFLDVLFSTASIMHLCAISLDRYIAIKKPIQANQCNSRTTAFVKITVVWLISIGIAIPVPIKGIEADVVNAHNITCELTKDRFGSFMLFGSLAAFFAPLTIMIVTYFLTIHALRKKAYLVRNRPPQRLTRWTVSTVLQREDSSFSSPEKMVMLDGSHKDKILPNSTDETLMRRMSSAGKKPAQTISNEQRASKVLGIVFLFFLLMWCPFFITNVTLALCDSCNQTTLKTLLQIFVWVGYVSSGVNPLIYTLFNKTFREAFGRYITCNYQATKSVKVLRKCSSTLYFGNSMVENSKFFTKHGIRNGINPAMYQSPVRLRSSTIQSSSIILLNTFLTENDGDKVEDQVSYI

Row | SMILES | Intrinsic activity [1] | Intrinsic activity [2] | Intrinsic activity [3] | EC50 [4] | Ki [5] | EC50 [6] | Ki [7] | EC50 [8] | Ki [9] | also measured
1 | Clc1cccc(N2CCNCC2)c1 | 1 | 0.4 | 0.3 |  |  |  |  |  |  | 
2 | Cc1ccc2c(c1)N1CCNCC1NC2=O (single isomer, unassigned) | 1 | 0 | 0.26 | > 10000 nM | 600 nM | > 1000 nM | 479 nM | 34 nM | 280 nM | 
3 | Cc1ccc2c(c1)N1CCNCCC1NC2=O (stereo in doubt; (-)-3c) [listing 1 of 2 here] | 0.66 |  | 0.11 |  |  |  |  |  |  | 
4 | Cc1cccc2c1C(=O)NC1CCNCCN21 (configuration not stated) | 1 | 0.44 | 1 | 61 nM | 141 nM | 70 nM | 2.9 nM | 2 nM | 10 nM | Intrinsic activity [10]: 0.2
5 | O=C1NC2CNCCCN2c2cccc(Cl)c21 (racemic) |  |  |  |  | 13600 nM |  | 1550 nM |  | 734 nM | 
6 | Cc1cccc2c1C(=O)NC1CNCCN21 (stereo in doubt; (-)-2a) [listing 1 of 2 here] | 0.9 |  |  |  |  |  |  |  |  | 
7 | Cc1cccc2c1C(=O)NC1CNCCN21 (single isomer, unassigned; (+)) | 1 | 0 | 0 |  |  |  |  |  |  | Activity (Rattus norvegicus [11]): Dose-dependent effect
8 | O=C1NC2CNCCN2c2ccccc21 (single isomer, unassigned) | 0.96 |  |  |  | 1980 nM |  | 1940 nM | 137 nM | 137 nM | 
9 | O=C1NC2CNCCN2c2c(Cl)cccc21 (configuration not stated) | 0 |  |  |  | > 10000 nM |  | > 10000 nM | > 10000 nM | > 10000 nM | 
10 | Cc1cccc2c1C(=O)NC1CNCCN21 (stereo in doubt; (-)-2a) [listing 2 of 2 here] |  |  |  |  | 4480 nM |  | 2080 nM | 989 nM | 206 nM | 
11 | Cc1ccc2c(c1)N1CCNCCC1NC2=O (stereo in doubt; (+)-3c) [listing 1 of 2 here] | 1.1 | 0 | 0.28 |  |  |  |  |  |  | 
12 | O=C1NC2CCNCCN2c2cccc(Cl)c21 (single isomer, unassigned) | 1 | 0.5 | 0.8 | 46 nM | 168 nM | 130 nM | 9 nM | 1.8 nM | 23 nM | 
13 | O=C1NC2CNCCN2c2ccc(Cl)cc21 (single isomer, unassigned) | 0.97 |  |  |  | 397 nM |  | 757 nM | 110 nM | 72 nM | 
14 | Cc1ccc2c(c1)C(=O)NC1CNCCN21 (single isomer, unassigned) | 1 | 0 | 0.34 | > 10000 nM | 1220 nM | > 705 nM | 998 nM | 133 nM | 61 nM | 
15 | Cc1ccc2c(c1)N1CCNCCC1NC2=O (stereo in doubt; (+)-3c) [listing 2 of 2 here] |  |  |  | > 10000 nM | 364 nM | 952 nM | 6.5 nM | 6.6 nM | 41 nM | Tmax [12]: 1.5 h; AUC at 8 h [13]: 9.24 µM·h; concentration at 8 h [14]: 714 nM; Drug uptake (Brain): 108 nmol/kg; Activity (Rattus norvegicus [15]): 18%; Activity (Rattus norvegicus [16]): 2.7%; Activity (Rattus norvegicus [17]): 19%; Activity (Rattus norvegicus [18]): 25%
16 | O=C1NC2CNCCN2c2cccc(Cl)c21 (configuration not stated) | 0.8 | 0 | 0 | > 10000 nM | 334 nM | > 10000 nM | 223 nM | 43 nM | 18 nM | 
17 | O=C1NC2CNCCN2c2cccc(C(F)(F)F)c21 (single isomer, unassigned) | 0.93 |  |  | > 10000 nM | 184 nM |  | 153 nM | 92 nM | 13 nM | 
18 | Cc1ccc2c(c1)N1CCNCCC1NC2=O (stereo in doubt; (-)-3c) [listing 2 of 2 here] |  |  |  |  | 454 nM | > 10000 nM | 60 nM | 92 nM | 51 nM | 
19 | Cc1cccc2c1N1CCNCC1NC2=O (configuration not stated) | 0.4 |  | 0 |  | > 10000 nM | > 10000 nM | 6150 nM | 4200 nM | 2390 nM | 
20 | O=C1NC2CCNCCN2c2ccccc21 (single isomer, unassigned) | 0.8 | 0.6 | 1 | 101 nM | 269 nM | 248 nM | 49 nM | 16 nM | 67 nM | 
